From ChEMBL document CHEMBL4130598, “Discovery of New Sulfonamide Carbonic Anhydrase IX Inhibitors Incorporating Nitrogenous Bases” (ACS Med Chem Lett, 2017)
Activity calls are given as the source filed them. The calls are words filed in the database; no cut-off is given here.

Assays:
Carbonic anhydrase 9 = Carbonic anhydrase 9 (Homo sapiens, UniProt Q16790); test: Inhibition of human carbonic anhydrase 9 incubated for 15 mins by stopped flow CO2 hydrase assay
Carbonic anhydrase 1 = Carbonic anhydrase 1 (Homo sapiens, UniProt P00915); test: Inhibition of human carbonic anhydrase 1 incubated for 15 mins by stopped flow CO2 hydrase assay
HT-29 [1] = test: Cytotoxicity in human HT-29 cells assessed as reduction in cell viability at 30 to 300 uM incubated for 48 hrs under hypoxic conditions by MTT assay; type: functional
Method in brief: (§1)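 HT-29 human colon cancer cells seeded at 1 × 10^4 per well and exposed to 30−300 μM for 16 or 48 h, under normoxia (20% O2) or hypoxia (0.1% O2). Viability is given relative to untreated control set at 100%, as mean ± SEM of three experiments, with significance tested against 0 μM.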

HT-29 [2] = test: Cytotoxicity in human HT-29 cells assessed as cell mortality at 30 to 300 uM incubated for 16 hrs under normoxic conditions by MTT assay; type: functional
HT-29 [3] = test: Cytotoxicity in human HT-29 cells assessed as reduction in cell viability at 30 to 300 uM incubated for 16 hrs under hypoxic conditions by MTT assay
HT-29 [4] = test: Cytotoxicity in human HT-29 cells assessed as reduction in cell viability at 30 to 300 uM incubated for 16 hrs under normoxic conditions by MTT assay; type: functional, cell-based; method in brief: as §1

Sequence of Carbonic anhydrase 1 (P00915 whole entry): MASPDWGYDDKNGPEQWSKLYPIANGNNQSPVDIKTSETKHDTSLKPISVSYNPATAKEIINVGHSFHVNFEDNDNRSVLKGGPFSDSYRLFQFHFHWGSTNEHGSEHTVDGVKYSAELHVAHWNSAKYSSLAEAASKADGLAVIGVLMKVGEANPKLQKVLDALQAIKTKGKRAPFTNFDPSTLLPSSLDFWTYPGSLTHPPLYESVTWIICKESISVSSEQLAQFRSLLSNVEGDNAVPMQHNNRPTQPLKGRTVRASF

SMILES	Ki (Carbonic anhydrase 9) [nM]	other results
Nc1ncnc2c1ncn2CC(=O)Nc1cccc(S(N)(=O)=O)c1	428	Ki (Carbonic anhydrase 1): > 10000 nM
CN(C)/C=N/c1ncnc2c1ncn2CC(=O)NCc1ccc(S(N)(=O)=O)cc1	166	
CN(C)/C=N/c1ncnc2c1ncn2CC(=O)Nc1ccc(S(N)(=O)=O)cc1	40	
CN(C)/C=N/c1ncnc2c1ncn2CC(=O)Nc1cccc(S(N)(=O)=O)c1	2810	Ki (Carbonic anhydrase 1): > 10000 nM
Nc1ncnc2c1ncn2CCOc1ccc(S(N)(=O)=O)cc1	29.9	Activity (HT-29 [1]): 25 - 30%; Activity (HT-29 [2]): 10 - 15%; Activity (HT-29 [3]): inactive; Activity (HT-29 [4]): Active
Nc1ncnc2c1ncn2CC(=O)NCc1ccc(S(N)(=O)=O)cc1	45.2	
NS(=O)(=O)c1ccc(-n2cc(Cn3ccc(=O)[nH]c3=O)nn2)cc1	4.8	
NS(=O)(=O)c1ccc(CCNC(=O)Cn2ccc(=O)[nH]c2=O)cc1	46	
Nc1ncnc2c1ncn2CC(=O)NCCc1ccc(S(N)(=O)=O)cc1	11.4	Activity (HT-29 [2]): 10 - 15%; Activity (HT-29 [3]): inactive
Nc1ncnc2c1ncn2Cc1cn(-c2ccc(S(N)(=O)=O)cc2)nn1	1.9	
CN(C)/C=N/c1ncnc2c1ncn2CC(=O)NCCc1ccc(S(N)(=O)=O)cc1	113	
Nc1ncnc2c1ncn2Cc1cn(-c2cccc(S(N)(=O)=O)c2)nn1	1310	Ki (Carbonic anhydrase 1): > 10000 nM
NS(=O)(=O)c1cccc(NC(=O)Cn2ccc(=O)[nH]c2=O)c1	3120	
NS(=O)(=O)c1ccc(CNC(=O)Cn2ccc(=O)[nH]c2=O)cc1	405	
NS(=O)(=O)c1ccc(NC(=O)Cn2ccc(=O)[nH]c2=O)cc1	25.7	Activity (HT-29 [1]): 25 - 30%; Activity (HT-29 [3]): inactive; Activity (HT-29 [4]): Active
NS(=O)(=O)c1ccc(O)c(NC(=O)Cn2ccc(=O)[nH]c2=O)c1	439	
Nc1ncnc2c1ncn2CC(=O)Nc1ccc(S(N)(=O)=O)cc1	16.9	Activity (HT-29 [1]): 25 - 30%; Activity (HT-29 [2]): 10 - 15%; Activity (HT-29 [3]): Active; Activity (HT-29 [4]): Active
NS(=O)(=O)c1cccc(-n2cc(Cn3ccc(=O)[nH]c3=O)nn2)c1	460	
